Reference: ChEMBL document CHEMBL5649170, “Sustained microglial depletion with CSF1R inhibitor impairs parenchymal plaque development in an Alzheimer's disease model” (Nat Commun, 2019)

Experiments:
[1] = Drug concentration in wildtype mouse plasma at 75 ppm administered as rodent chow starting from 1.5 months and measured after 5 months; type: ADME, cell-free; conditions: route po, time 3.5 months
Method in brief: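 WT or 5xFAD mice were fed PLX3397 in AIN-76A chow at 600 ppm or 75 ppm from 1.5 to 5 months of age. Terminal brain and plasma drug concentrations were determined at study end.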

Mus musculus [2] = experiment: Antialzheimer activity in 5XFAD mouse assessed as average plaque volume in […] cortex at 75 ppm administered as rodent chow starting from 1.5 months and measured after 5 months by immunolabeling based confocal microscopic analysis (reference value: 789.31 to 1314.37 microm3); type: functional; conditions: route po, time 3.5 months, 2555 h
Method in brief: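 5xFAD mice fed PLX3397 at 75 ppm in AIN-76A chow from 1.5 to 5 months of age; retrosplenial and somatosensory cortex sections stained with Thio-S and immunolabeled for IBA1; confocal imaging, IBA1+ cells and plaques quantified per region; two-tailed independent t-test, n = 4–5 per group, mean ± SEM.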

[3] = target: Protein kinase C beta type (Homo sapiens, UniProt P05771); experiment: Inhibition of PRKCB2 (unknown origin)
Protein kinase C beta type, sequence (P05771 whole entry): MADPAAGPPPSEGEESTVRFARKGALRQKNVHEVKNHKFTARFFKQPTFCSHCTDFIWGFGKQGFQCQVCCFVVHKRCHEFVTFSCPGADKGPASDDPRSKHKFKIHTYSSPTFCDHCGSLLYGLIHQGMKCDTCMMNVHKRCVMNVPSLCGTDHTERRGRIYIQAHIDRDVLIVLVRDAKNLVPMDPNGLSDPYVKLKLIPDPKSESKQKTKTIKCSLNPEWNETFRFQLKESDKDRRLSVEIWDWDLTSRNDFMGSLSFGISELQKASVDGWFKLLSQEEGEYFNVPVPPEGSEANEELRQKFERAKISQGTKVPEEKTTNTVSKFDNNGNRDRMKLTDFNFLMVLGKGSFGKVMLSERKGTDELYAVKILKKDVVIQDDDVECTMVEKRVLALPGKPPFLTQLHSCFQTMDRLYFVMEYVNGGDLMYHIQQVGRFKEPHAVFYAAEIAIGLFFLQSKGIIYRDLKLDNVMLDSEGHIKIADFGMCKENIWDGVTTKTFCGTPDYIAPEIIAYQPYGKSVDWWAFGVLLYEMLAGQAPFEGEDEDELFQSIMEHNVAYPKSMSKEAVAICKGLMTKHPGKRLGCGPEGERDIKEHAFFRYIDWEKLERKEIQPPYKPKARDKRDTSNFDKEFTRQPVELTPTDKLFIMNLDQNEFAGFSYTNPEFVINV

[4] = Prevention of Rtn4r gene downregulation in 5XFAD mouse hippocampus assessed as percent change in Reads Per kilo base per Million mapped reads at 1200 ppm administered as rodent chow starting from 1.5 months and measured after 7 months by RNA-Seq analysis (reference value: 53.880 to 87.869 %); type: functional; conditions: route po, time 5.5 months, 4015 h
Mus musculus [5] = experiment: Antialzheimer activity in 5XFAD mouse assessed as average diameter of claudin-5 blood vessels in Thio-S positive retro spinal cortex at 1200 ppm administered as rodent chow starting from 1.5 months and measured after 4 months by immunolabeling analysis; type: functional; conditions: route po, time 2.5 months, 1825 h
Mus musculus [6] = experiment: Antialzheimer activity in 5XFAD mouse assessed as time spent in closed arm at 1200 ppm administered as rodent chow for 10 to 24 weeks by Elevated plus maze test (reference value: 76.2 to 206.2 sec); type: functional; conditions: route po, time 10-24 weeks
[7] = AUC (0 to infinity) in female rat at 45 mg/kg, po administered as single dose via gavage; type: ADME, organism-based; conditions: in vivo
Mus musculus [8] = experiment: Effect on APP processing pathway in wildtype mouse assessed as PEN2 protein signal intensity in cortex at 1200 ppm administered as rodent starting from 1.5 months and measured after 7 months (reference value: 47.716 to 128.950 %); type: functional; conditions: route po, time 5.5 months, 4015 h
[9] = target: Mitogen-activated protein kinase kinase kinase kinase 5 (Homo sapiens, UniProt Q9Y4K4); experiment: Inhibition of MAP4K5 (unknown origin)
Mitogen-activated protein kinase kinase kinase kinase 5, sequence (Q9Y4K4 whole entry): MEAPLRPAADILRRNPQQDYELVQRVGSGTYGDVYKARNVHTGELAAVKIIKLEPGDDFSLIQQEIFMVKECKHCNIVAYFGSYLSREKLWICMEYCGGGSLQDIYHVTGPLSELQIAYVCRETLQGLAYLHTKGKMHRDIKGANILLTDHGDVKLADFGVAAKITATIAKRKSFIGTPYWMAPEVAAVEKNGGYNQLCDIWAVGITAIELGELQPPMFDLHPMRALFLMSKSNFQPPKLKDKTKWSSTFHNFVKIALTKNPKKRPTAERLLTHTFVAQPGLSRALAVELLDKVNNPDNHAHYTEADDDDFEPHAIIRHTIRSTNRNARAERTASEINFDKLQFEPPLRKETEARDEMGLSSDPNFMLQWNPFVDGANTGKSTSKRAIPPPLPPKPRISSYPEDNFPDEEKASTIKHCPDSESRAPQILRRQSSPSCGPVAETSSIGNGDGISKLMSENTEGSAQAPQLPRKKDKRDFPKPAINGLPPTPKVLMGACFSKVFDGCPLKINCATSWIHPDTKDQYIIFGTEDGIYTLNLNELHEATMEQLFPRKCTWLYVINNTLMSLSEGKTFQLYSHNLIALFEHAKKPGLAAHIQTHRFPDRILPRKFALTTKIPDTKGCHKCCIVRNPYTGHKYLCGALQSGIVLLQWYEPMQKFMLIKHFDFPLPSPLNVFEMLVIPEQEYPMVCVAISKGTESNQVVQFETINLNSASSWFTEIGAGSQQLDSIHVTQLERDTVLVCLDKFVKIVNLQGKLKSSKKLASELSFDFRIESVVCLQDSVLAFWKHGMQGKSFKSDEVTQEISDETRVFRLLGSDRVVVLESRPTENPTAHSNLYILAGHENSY

[10] = target: Ribosomal protein S6 kinase alpha-4 (Homo sapiens, UniProt O75676); experiment: Inhibition of RPS6KA4 (unknown origin)
Ribosomal protein S6 kinase alpha-4, sequence (O75676 whole entry): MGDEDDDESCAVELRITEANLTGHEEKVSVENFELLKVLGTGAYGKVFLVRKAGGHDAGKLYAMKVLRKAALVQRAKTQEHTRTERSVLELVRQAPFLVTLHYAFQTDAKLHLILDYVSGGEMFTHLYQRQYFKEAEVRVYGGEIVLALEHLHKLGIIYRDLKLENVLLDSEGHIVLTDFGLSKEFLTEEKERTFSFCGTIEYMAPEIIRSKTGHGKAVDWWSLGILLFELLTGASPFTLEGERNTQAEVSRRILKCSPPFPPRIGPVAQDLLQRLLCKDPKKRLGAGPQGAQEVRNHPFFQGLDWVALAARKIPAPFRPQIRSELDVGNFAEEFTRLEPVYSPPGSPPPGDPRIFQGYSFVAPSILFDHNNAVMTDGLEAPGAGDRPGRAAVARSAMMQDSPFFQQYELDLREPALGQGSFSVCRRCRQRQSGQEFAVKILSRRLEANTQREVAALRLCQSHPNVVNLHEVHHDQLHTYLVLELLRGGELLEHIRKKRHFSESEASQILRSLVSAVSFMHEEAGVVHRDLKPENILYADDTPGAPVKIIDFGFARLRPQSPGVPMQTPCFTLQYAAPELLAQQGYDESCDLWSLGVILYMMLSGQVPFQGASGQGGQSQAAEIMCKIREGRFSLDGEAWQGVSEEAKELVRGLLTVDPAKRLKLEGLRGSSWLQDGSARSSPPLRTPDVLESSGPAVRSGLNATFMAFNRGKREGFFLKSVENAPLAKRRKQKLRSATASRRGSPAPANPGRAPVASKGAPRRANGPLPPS

[11] = Effect on Dync1i1 gene expression in wildtype mouse hippocampus assessed as percent change in Reads Per kilo base per Million mapped reads at 1200 ppm administered as rodent chow starting from 1.5 months and measured after 7 months by RNA-Seq analysis (reference value: 96.347 to 105.024 %); type: functional; conditions: route po, time 5.5 months, 4015 h
[12] = target: MAP kinase-activated protein kinase 2 (Homo sapiens, UniProt P49137); experiment: Inhibition of MAPKAPK2 (unknown origin)
MAP kinase-activated protein kinase 2, sequence (P49137 whole entry): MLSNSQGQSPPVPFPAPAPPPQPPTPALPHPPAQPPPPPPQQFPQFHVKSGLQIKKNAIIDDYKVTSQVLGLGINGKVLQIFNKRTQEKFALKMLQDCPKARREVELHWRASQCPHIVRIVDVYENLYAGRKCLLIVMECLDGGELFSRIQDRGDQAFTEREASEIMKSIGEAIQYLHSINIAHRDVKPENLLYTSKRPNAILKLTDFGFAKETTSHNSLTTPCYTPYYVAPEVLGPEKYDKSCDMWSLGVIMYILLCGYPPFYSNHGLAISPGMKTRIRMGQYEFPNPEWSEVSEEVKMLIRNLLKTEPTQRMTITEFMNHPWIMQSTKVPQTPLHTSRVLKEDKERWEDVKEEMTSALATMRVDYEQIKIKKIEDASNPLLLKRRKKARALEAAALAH

[13] = Effect on Csf1r RPKM gene expression in wild type mouse hippocampus at 1200 ppm administered as rodent chow starting from 1.5 months and measured after 7 months by RNA-Seq analysis (reference value: 18.240 to 20.004 RPKM); type: functional; conditions: route po, time 5.5 months, 4015 h
Mus musculus [14] = experiment: Antialzheimer activity in 5XFAD mouse assessed as number of Thio-S positive plaques per FOV in […] cortex at 1200 ppm administered as rodent chow starting from 1.5 months and measured after 7 months by Thio-S staining based confocal microscopic analysis (reference value: 52 to 140); type: functional; conditions: route po, time 5.5 months, 4015 h
[15] = target: Serine/threonine-protein kinase Sgk1 (Homo sapiens, UniProt O00141); experiment: Inhibition of SGK (unknown origin)
Serine/threonine-protein kinase Sgk1, sequence (O00141 whole entry, canonical isoform): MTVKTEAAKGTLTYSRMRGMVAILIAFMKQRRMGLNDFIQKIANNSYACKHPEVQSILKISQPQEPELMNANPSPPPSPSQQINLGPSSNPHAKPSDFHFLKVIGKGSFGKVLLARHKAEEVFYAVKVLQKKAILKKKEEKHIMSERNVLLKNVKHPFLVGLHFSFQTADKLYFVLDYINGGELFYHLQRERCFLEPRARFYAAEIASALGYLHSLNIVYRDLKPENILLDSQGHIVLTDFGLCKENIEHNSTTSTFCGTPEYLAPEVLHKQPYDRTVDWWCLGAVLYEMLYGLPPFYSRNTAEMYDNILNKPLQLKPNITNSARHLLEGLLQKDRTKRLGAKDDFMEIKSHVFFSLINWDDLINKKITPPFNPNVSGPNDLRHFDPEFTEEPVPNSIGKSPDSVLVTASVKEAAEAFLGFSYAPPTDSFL

[16] = target: Casein kinase I isoform delta (Homo sapiens, UniProt P48730); experiment: Inhibition of CSNK1D (unknown origin)
Casein kinase I isoform delta, sequence (P48730 whole entry, canonical isoform): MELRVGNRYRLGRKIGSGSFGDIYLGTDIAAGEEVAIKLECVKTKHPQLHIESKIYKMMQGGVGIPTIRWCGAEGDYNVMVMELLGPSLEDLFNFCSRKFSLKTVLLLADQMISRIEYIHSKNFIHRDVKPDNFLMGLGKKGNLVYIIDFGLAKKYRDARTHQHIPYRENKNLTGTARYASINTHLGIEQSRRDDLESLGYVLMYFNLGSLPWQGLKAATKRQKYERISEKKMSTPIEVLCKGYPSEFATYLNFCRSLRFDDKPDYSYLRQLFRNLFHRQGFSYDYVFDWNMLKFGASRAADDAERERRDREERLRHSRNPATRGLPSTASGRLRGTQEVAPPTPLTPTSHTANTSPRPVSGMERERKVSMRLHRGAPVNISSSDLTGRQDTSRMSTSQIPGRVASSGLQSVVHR

Mus musculus [17] = experiment: Antialzheimer activity in 5XFAD mouse assessed as average plaque volume in somatosensory cortex at 1200 ppm administered as rodent chow starting from 1.5 months and measured after 7 months by Thio-S staining based confocal microscopic analysis (reference value: 711.144 to 2878.724 microm3); type: functional; conditions: route po, time 5.5 months, 4015 h
[18] = target: T1, Macrophage colony-stimulating factor 1 receptor (Mus musculus) (UniProt P09581); experiment: In vivo inhibition of CSF1R in wildtype mouse assessed as number of Iba1 positive cells per FOV in subiculum at 1200 ppm administered as rodent chow starting from 1.5 months and measured after 7 months by immunolabeling based confocal microscopic analysis (reference value: 482 to 1085); type: functional; conditions: route po, time 5.5 months
T1 sequence (whole entry): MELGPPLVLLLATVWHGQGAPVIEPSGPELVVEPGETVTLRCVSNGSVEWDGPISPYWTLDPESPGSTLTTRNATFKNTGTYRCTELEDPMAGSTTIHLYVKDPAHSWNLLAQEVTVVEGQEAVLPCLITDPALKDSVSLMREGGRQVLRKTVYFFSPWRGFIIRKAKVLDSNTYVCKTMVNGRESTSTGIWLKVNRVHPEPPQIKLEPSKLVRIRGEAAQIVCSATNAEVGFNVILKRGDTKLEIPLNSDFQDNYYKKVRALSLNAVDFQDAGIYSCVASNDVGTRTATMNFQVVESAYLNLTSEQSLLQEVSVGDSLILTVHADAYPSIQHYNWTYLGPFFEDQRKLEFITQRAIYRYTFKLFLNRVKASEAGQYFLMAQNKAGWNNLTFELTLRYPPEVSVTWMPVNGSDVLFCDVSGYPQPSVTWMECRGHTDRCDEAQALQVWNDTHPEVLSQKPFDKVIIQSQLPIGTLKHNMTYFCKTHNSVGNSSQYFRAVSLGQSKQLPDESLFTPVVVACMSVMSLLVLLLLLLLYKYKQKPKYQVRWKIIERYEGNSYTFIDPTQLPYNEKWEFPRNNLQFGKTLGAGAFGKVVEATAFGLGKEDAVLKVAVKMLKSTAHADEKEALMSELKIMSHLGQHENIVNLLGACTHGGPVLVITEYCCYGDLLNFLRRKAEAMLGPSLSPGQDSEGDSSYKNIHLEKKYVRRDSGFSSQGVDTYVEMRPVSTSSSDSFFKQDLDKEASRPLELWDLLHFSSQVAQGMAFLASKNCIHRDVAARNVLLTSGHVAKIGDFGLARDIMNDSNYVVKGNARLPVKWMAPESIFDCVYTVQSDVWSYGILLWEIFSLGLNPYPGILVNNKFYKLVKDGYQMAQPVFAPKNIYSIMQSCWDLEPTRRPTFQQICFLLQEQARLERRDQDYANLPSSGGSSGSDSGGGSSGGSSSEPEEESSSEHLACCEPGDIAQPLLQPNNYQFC

[19] = target: Dual specificity tyrosine-phosphorylation-regulated kinase 1A (Homo sapiens, UniProt Q13627); experiment: Inhibition of DYRK1A (unknown origin)

Row | SMILES | concentration at 2555 h [1] [µM] | Activity (Mus musculus [2]) [um3] | IC50 [3] [nM] | Activity [4] [%] | Activity (Mus musculus [5]) [um] | Time (Mus musculus [6]) [s] | AUC(0-inf) [7] [µg·h/mL] | Activity (Mus musculus [8]) [%] | IC50 [9] [nM] | IC50 [10] [nM] | Activity [11] [%] | IC50 [12] [nM] | Activity [13] [RPKM] | Activity (Mus musculus [14]) | IC50 [15] [nM] | IC50 [16] [nM] | Activity (Mus musculus [17]) [um3] | Activity [18] | IC50 [19] [nM]
1 | FC(F)(F)c1ccc(CNc2ccc(Cc3c[nH]c4ncc(Cl)cc34)cn2)cn1 [PEXIDARTINIB] | 12 | 688.11 | – | – | – | – | – | – | – | – | – | – | – | – | – | – | – | – | –
2 | COc1ncc(F)cc1CNc1ccc(Cc2c[nH]c3ncc(C)cc23)c(F)n1 [PLX-5622] | – | – | > 1000 | 95.841 | 4.447 | 30.9 | 181 | 9.039 | > 1000 | > 1000 | 81.186 | > 1000 | 0.238 | 17 | > 1000 | > 1000 | 66.975 | 0 | > 1000
